Source: PubChem
In the library only some 3.1% were active in any assay of this set; here they are far more common.
OX1R antag-1 – human HCRTR1 antagonism; O43613; CHO/OX1R cells, Fluo-8 calcium fluorescence, orexin A; inhibition, % at 5 µM; 330,000 tested, 0.43% active;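 active = inhibition above its plate's threshold, mean inhibition of all tested compounds on the plate plus 3 SD, cut at about 37% in these data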;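 note: 0% = orexin A challenge wells and 100% = SB-334867-A antagonist wells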
Target sequence (O43613 whole entry, looked up): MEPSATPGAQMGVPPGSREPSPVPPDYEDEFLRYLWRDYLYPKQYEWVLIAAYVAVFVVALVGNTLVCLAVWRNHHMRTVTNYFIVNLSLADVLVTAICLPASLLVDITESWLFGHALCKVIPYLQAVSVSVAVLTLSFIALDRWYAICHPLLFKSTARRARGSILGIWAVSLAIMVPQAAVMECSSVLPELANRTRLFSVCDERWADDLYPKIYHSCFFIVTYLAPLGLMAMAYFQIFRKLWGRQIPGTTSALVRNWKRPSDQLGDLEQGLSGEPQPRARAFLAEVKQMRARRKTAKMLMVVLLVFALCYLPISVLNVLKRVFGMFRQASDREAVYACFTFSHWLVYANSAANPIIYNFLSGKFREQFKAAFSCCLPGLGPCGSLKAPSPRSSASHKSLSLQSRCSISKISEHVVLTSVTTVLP
GalR3 antagonist – blocks the human galanin receptor 3. O60755. HEK293 GalR3-CNG cAMP membrane potential fluorescence; galR3 body fused to GalR1 C-terminus. inhibition, % at 3 µM. 360,000 tested, 0.44% active;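 active = inhibition above the screen-wide average plus 3 SD, cut at about 13% in these data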;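 note: forskolin and galanin both at EC90 stimulate the cells; cAMP rise reported by CNG channel membrane potential dye signal; 0% = forskolin plus galanin with DMSO and 100% = forskolin alone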
Target sequence (O60755 1-299 limits assumed): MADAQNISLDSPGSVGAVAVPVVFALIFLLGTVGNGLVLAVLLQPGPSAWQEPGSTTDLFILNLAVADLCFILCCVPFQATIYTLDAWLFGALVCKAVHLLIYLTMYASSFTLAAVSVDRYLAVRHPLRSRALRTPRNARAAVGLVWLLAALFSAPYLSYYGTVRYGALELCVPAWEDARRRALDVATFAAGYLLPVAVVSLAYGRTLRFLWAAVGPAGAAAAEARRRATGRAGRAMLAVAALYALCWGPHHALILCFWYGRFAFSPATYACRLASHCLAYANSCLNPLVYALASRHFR
CHO parental Ca – counter-screen: ATP calcium response change in parental CHO cells | parental CHO-K1, ATP-induced calcium, Fluo-8 fluorescence | inhibition, % at 5.6 µM | 330,000 tested, 0.63% active | AID 463079;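 active = inhibition above that plate's mean sample inhibition plus 3 SD, cut at about 26% in these data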;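 note: 0% = ATP-challenged DMSO wells and 100% = DMSO wells without ATP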
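Material: Parental CHO cells | Reagent: ATP | Compound dosing: Single nominal dose of 5.6 µM per compound | Detection: Intracellular calcium via Fluo-8 no-wash fluorescent dye | Read-out: % inhibition of ATP-induced calcium mobilization | Benchmarks: Low control ATP plus DMSO, high control DMSO only | Replicates: Singlicate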
OX1R antag-2 – OX1R (human) antagonism; inhibition, % at 6.6 µM; OX1R-expressing cells, FRET antagonist read-out; 330,000 tested, 1.8% active; O43613; in the data active = inhibition mostly above about 38%, no sharp cut-off; inactive = mostly below about 40%;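 note: 0% = agonist challenge alone and 100% = reference antagonist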
GPR7 antag – antagonists of human GPR7 (neuropeptides B/W receptor 1) | GPR7-expressing cells, fluorescence antagonist assay | inhibition, % at 4.4 µM | 290,000 tested, 1.1% active | AID 1861; in the data active = inhibition above about 16%, passing the limit was not always enough;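 note: cells stimulated with the agonist NPW; 0% = agonist with vehicle and 100% = vehicle without agonist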
GPR7 antag conf – human GPR7 antagonism, confirmation assay; shares compounds with GPR7 antag; GPR7-expressing cells, calcium fluorescence antagonist mode; inhibition, % at 4.4 µM; 2,400 tested, 52% active; in the data active = inhibition above about 24%;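 note: stimulated with the GPR7 agonist NPW; 0% = agonist plus vehicle and 100% = vehicle alone without agonist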
MCHR1 antagonist – counter-screen for GPR7 antagonists: antagonists of human MCHR1 | inhibition, % at 4.4 µM | shares compounds with GPR7 antag | AID 2148 | MCHR1-expressing cells, fluorescence antagonist assay | 2,400 tested, 62% active; in the data active = inhibition above about 22%;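 note: 0% = vehicle with agonist and 100% = vehicle without agonist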
The depositor's hits bear a star; ! = a repeat was not active.

What do the screens show for `CCOC(=O)c1c(C)[nH]c(C(=O)NCC(c2ccco2)N2CCCCC2)c1C` (stereo unspecified)?
OX1R antag-1: -22.9; GalR3 antagonist: -5.2; CHO parental Ca: -15.9; OX1R antag-2: -0.3

Results for COc1ccc(CCNC(=O)CN(Cc2ccc(Cl)cc2)S(C)(=O)=O)cc1 ?
GalR3 antagonist: -11.7; GPR7 antag: 24.5*; GPR7 antag conf: 12.7; MCHR1 antagonist: 12.9

What do the screens show for `Cc1ccc(SCC(=O)Nc2ccc(N3CCN(C)CC3)c(F)c2)c(C)c1`?
OX1R antag-1: -15.5; GalR3 antagonist: -6.8; CHO parental Ca: -21.7; OX1R antag-2: 4.3; GPR7 antag: 38.3*; GPR7 antag conf: 2.7; MCHR1 antagonist: 9.6

How did CCOc1ccc(S(=O)(=O)N(CC(=O)Nc2cccnc2)c2ccc(F)cc2)cc1 do in these assays?
OX1R antag-1: -25.8; GalR3 antagonist: -0.4; CHO parental Ca: -19.3; OX1R antag-2: 12.1; GPR7 antag: -5.7

Results for CC(=O)c1c(C)[nH]c(C(=O)OCc2ccc([N+](=O)[O-])cc2)c1C ?
OX1R antag-1: -27.7; GalR3 antagonist: -8.5; CHO parental Ca: -13.6; OX1R antag-2: 17.2; GPR7 antag: -10.1

What do the screens show for `CN1C=CC(=O)[C@@H](OC(=O)Nc2ccc(Br)cc2)[C@H]1c1ccccc1Br`?
GalR3 antagonist: -7.5

What do the screens show for `O=[N+]([O-])c1ccc(N2CCN(Cc3cccc([N+](=O)[O-])c3)CC2)cc1`?
OX1R antag-1: 0.5; GalR3 antagonist: -11.2; CHO parental Ca: 7.6; OX1R antag-2: 24.1; GPR7 antag: 37.4*; GPR7 antag conf: 55.7*; MCHR1 antagonist: 63.1*

Results for O=S(=O)(NC1CCCC1)c1ccc(S(=O)(=O)N2CCc3ccccc32)cc1 ?
OX1R antag-1: -2.8; GalR3 antagonist: -5.7; CHO parental Ca: 38.9*; OX1R antag-2: 31.9; GPR7 antag: 46.5*; GPR7 antag conf: 61.9*; MCHR1 antagonist: 60.8*

What do the screens show for `Cc1ccccc1OCC(O)Cn1c(=N)n(CCN2CCOCC2)c2ccccc21` (stereo unspecified)?
OX1R antag-1: -33.2; GalR3 antagonist: -7.4; CHO parental Ca: -13.2; OX1R antag-2: 14.7; GPR7 antag: 32.7*!; GPR7 antag conf: 21.3; MCHR1 antagonist: 26.2*

What do the screens show for `Nc1[nH]c(C(=O)c2ccccc2)c(-c2ccc(Cl)cc2F)c1C(=O)NCCc1c[nH]c2ccccc12`?
GalR3 antagonist: -6.9

Results for O=C(NCCc1ccccc1)c1cc(S(=O)(=O)N2CCCC2)ccc1F ?
OX1R antag-1: -6.2; GalR3 antagonist: -7.8; CHO parental Ca: -20.4; OX1R antag-2: 14.5; GPR7 antag: 25.8*; GPR7 antag conf: 10.8; MCHR1 antagonist: -4.4

How did CCOC(=O)c1c(C)n(-c2ccc(F)cc2)c2ccc(O)cc12 do in these assays?
OX1R antag-1: -11.6; CHO parental Ca: -20.5; OX1R antag-2: 0.8; GPR7 antag: 72.1*; GPR7 antag conf: -4.1; MCHR1 antagonist: -13.7

What do the screens show for `CC1(C)CC(=O)C/C(=N/NC(=O)COc2ccc3ccccc3c2Br)C1`?
OX1R antag-1: -7.0; GalR3 antagonist: -2.1; CHO parental Ca: -19.0; OX1R antag-2: 1.1; GPR7 antag: 104.3*; GPR7 antag conf: -1.2; MCHR1 antagonist: 1.3

How did N=c1n(CCN2CCCCC2)c2ccccc2n1CC(O)COc1ccccc1 (stereo unspecified) do in these assays?
OX1R antag-1: -22.5; GalR3 antagonist: -9.2; CHO parental Ca: -10.4; OX1R antag-2: 4.8; GPR7 antag: 39.7*; GPR7 antag conf: 39.9*; MCHR1 antagonist: 23.1*

What do the screens show for `COc1cccc(CN2CCC(C(=O)Nc3ccc(-c4cccc(C)c4)cc3)CC2)c1O`?
OX1R antag-1: -22.0; GalR3 antagonist: -0.8; CHO parental Ca: 3.1; OX1R antag-2: -2.1; GPR7 antag: 8.9

What do the screens show for `CCOCC(=O)Nc1cccc(-c2nc3cccnc3s2)c1C`?
OX1R antag-1: -23.5; CHO parental Ca: -10.1; OX1R antag-2: 0.4; GPR7 antag: -10.5

Results for COC(=O)[C@]12C[C@H](CC(=O)N3CCN(C(=O)C4CC4)CC3)C(=O)N(CCC3=CCCCC3)C1=C[C@H](C(C)(C)C)O[C@@H]2C ?
GalR3 antagonist: -7.3

How did CCS(=O)(=O)N1CCN(c2ccc([N+](=O)[O-])c(NCc3cccnc3)c2)CC1 do in these assays?
OX1R antag-1: -34.9; GalR3 antagonist: -7.6; CHO parental Ca: 10.4; OX1R antag-2: 20.8; GPR7 antag: -2.0

Results for O=[N+]([O-])c1ccc(CN2CCC(Cc3ccccc3)CC2)cc1 ?
GalR3 antagonist: -9.8; GPR7 antag: 26.1*; GPR7 antag conf: 12.8; MCHR1 antagonist: 32.9*

How did CCCCNC(=O)CN1C(=O)C(CC)Oc2ccc(Cl)cc21 (stereo unspecified) do in these assays?
OX1R antag-1: -32.2; GalR3 antagonist: -9.9; CHO parental Ca: -16.5; OX1R antag-2: 29.3; GPR7 antag: 27.7*; GPR7 antag conf: 16.4; MCHR1 antagonist: 25.4*

How did O=C(Nc1ccc(Cl)cc1)Nc1csc([N+](=O)[O-])c1 do in these assays?
OX1R antag-1: 65.0*; GalR3 antagonist: -6.3; CHO parental Ca: 65.1*; OX1R antag-2: 83.1*; GPR7 antag: 23.5*; GPR7 antag conf: 57.2*; MCHR1 antagonist: 66.7*

Results for CCCCn1c(N)c(N(CC(C)C)C(=O)c2ccc(OCC3CCCO3)cc2)c(=O)[nH]c1=O (stereo unspecified) ?
OX1R antag-1: 6.0; GalR3 antagonist: -3.7; CHO parental Ca: 12.3; OX1R antag-2: 17.1

Results for COc1cccc(CNC(=O)[C@H]2CCCN2C(=O)[C@H]2CCCN2C(=O)c2ccc(Cl)cc2)c1 ?
GalR3 antagonist: -3.6

Results for Cc1ccc(C(=O)/C=C2\NCCNC2=O)cc1 ?
OX1R antag-1: -16.5; GalR3 antagonist: -4.2; CHO parental Ca: -9.1; OX1R antag-2: 69.4; GPR7 antag: -3.7

How did COc1ccc(CN(C)Cc2cc(=O)oc3cc(C)c(C(C)C)cc23)cc1OC do in these assays?
OX1R antag-1: -31.9; GalR3 antagonist: -8.8; CHO parental Ca: -19.8; OX1R antag-2: 29.4; GPR7 antag: 2.5

What do the screens show for `CCOC(=O)NC1=NCC(C)S1` (stereo unspecified)?
OX1R antag-1: -13.1; GalR3 antagonist: 6.1; CHO parental Ca: -4.2; OX1R antag-2: 1.6; GPR7 antag: -6.4

Results for CC(NCc1ccc(OCc2ccc(Cl)cc2)cc1)C(O)c1ccccc1 (stereo unspecified) ?
OX1R antag-1: -2.6; GalR3 antagonist: -11.9; CHO parental Ca: 33.8; OX1R antag-2: 6.4; GPR7 antag: 27.3*; GPR7 antag conf: 58.2*; MCHR1 antagonist: 80.9*

How did COC(=O)[C@]1(Cc2ccccc2)NC=C(C(=O)c2ccc(F)cc2)[C@@H]1c1ccccc1 do in these assays?
GalR3 antagonist: -8.2
